Activity calls are given as the source filed them. The rule behind the calls is not given here.
Columns and labels:
[1] = Cytotoxicity against mouse RAW264.7 cells assessed as survival rate at 10 uM after 24 hrs by MTT assay; assay type: cell-based; conditions: read-out: Activity
Procedure, shortened: (§1)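 Cells at 1 × 10⁴/well in DMEM + 10% FBS, exposed to compounds for 24 h at 37 °C, 5% CO₂. After PBS washes, MTT (0.5 mg/mL in medium) added for 1 h at 37 °C; formazan dissolved in DMSO, absorbance read at 540 nm. Viability expressed as % of DMSO control; CC₅₀ is the concentration giving 50% loss of mean viability (N = 3).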

[2] = Cytotoxicity against mouse RAW264.7 cells assessed as reduction in survival rate after 24 hrs by MTT assay; assay type: cell-based; procedure, shortened: as §1
[3] = test system: RAW264.7; test: Inhibition of RANKL-induced osteoclastogenesis in mouse RAW264.7 cells assessed as TRAP+ multinucleated cells level at 10 uM incubated for 4 days by TRAP staining assay; assay type: functional; parameters: scale not given: the % may be the effect or the level left
Procedure, shortened: (§2)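 Cells plated at 1 × 10³ (96-well) or 5 × 10⁴ (48-well) in α-MEM with 10% FBS, 2 mM […], 100 ng/mL recombinant murine RANKL and compound for 4 days; medium changed on day 2. Fixed in acetone/citrate/formaldehyde for 5 min and TRAP-stained. TRAP⁺ cells with >5 nuclei counted by light microscopy, expressed as % of the RANKL-only group.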

[4] = test system: RAW264.7; test: Inhibition of RANKL-induced osteoclastogenesis in mouse RAW264.7 cells assessed as TRAP+ multinucleated cells level incubated for 4 days by TRAP staining assay; assay type: functional, cell-based; conditions: RAW264.7, 96 h
Procedure, shortened: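 RAW264.7 cells in α-MEM with 10% FBS, 2 mM […], 100 ng/mL recombinant soluble murine RANKL and a range of compound concentrations for 4 days, with medium changed on day 2. Cells fixed in acetone/citrate/formaldehyde for 5 min and TRAP-stained. Cells with >5 nuclei counted by light microscopy and expressed as % of RANKL-only; IC50 is 50% inhibition.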

[5] = test system: RAW264.7; test: Cytotoxicity against mouse RAW264.7 cells assessed as survival rate at 5 and 10 uM after 24 hrs by MTT assay; assay type: cell-based; conditions: raw264.7, 24 h; procedure, shortened: as §1
[6] = test system: RAW264.7; test: Inhibition of RANKL-induced osteoclastogenesis in mouse RAW264.7 cells assessed as TRAP+ multinucleated cells level at 5 uM incubated for 4 days by TRAP staining assay; assay type: functional; parameters: scale not given: the % may be the effect or the level left; procedure, shortened: as §2
[7] = test system: RAW264.7; test: Inhibition of RANKL-induced osteoclastogenesis in mouse RAW264.7 cells assessed as TRAP+ multinucleated cells level at […] incubated for 4 days by TRAP staining assay; assay type: functional; parameters: scale not given: the % may be the effect or the level left
[8] = test system: RAW264.7; test: Inhibition of RANKL-induced osteoclastogenesis in mouse RAW264.7 cells assessed as TRAP+ multinucleated cells level at 2.5 uM incubated for 4 days by TRAP staining assay; assay type: functional; parameters: scale not given: the % may be the effect or the level left; procedure, shortened: as §2
[9] = test system: RAW264.7; test: Inhibition of RANKL-induced osteoclastogenesis in mouse RAW264.7 cells assessed as reduction in TRAP activity incubated for 4 days by TRAP staining assay; assay type: functional, cell-based; conditions: for IC50: RAW264.7, 96 h
Procedure, shortened: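 RAW264.7 cells were RANKL-differentiated (100 ng/mL recombinant soluble murine RANKL in α-MEM/10% FBS, compounds at various concentrations, 4 days, medium changed day 2). TRAP activity was read with 2 mg/mL 4-nitrophenyl phosphate in 0.09 M citrate buffer for 15 min at 37 °C, stopped with 0.1 N NaOH. Expressed as % of RANKL-only; IC50 is 50% inhibition.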

[10] = test system: RAW264.7; test: Inhibition of RANKL-induced NFATc1 mRNA expression in mouse RAW264.7 cells at 5 to […] pre-treated for 1 hr before RANKL stimulation measured after 24 to 48 hrs by RT-PCR method; assay type: functional, cell-based
[11] = test system: RAW264.7; test: Inhibition of RANKL-induced c-fos mRNA expression in mouse RAW264.7 cells at 5 to […] pre-treated for 1 hr before RANKL stimulation measured after 24 to 48 hrs by RT-PCR method; assay type: functional, cell-based
[12] = test system: RAW264.7; test: Inhibition of RANKL-induced DC-STAMP mRNA expression in mouse RAW264.7 cells at 5 to […] pre-treated for 1 hr before RANKL stimulation measured after 24 to 48 hrs by RT-PCR method; assay type: functional, cell-based
[13] = test system: RAW264.7; test: Inhibition of RANKL-induced TRAP mRNA expression in mouse RAW264.7 cells at 5 to […] pre-treated for 1 hr before RANKL stimulation measured after 24 to 48 hrs by RT-PCR method; assay type: functional, cell-based
[14] = test system: RAW264.7; test: Inhibition of RANKL-induced cathepsin K mRNA expression in mouse RAW264.7 cells at 5 to […] pre-treated for 1 hr before RANKL stimulation measured after 24 to 48 hrs by RT-PCR method; assay type: functional, cell-based
[15] = test system: RAW264.7; test: Inhibition of RANKL-induced MMP9 mRNA expression in mouse RAW264.7 cells at 5 to […] pre-treated for 1 hr before RANKL stimulation measured after 24 to 48 hrs by RT-PCR method; assay type: functional, cell-based
[16] = test system: RAW264.7; test: Inhibition of RANKL-induced NFATc1 protein expression in mouse RAW264.7 cells nuclear extracts at 5 to […] pre-treated for 1 hr before RANKL stimulation measured after 24 hrs by Western blotting method; assay type: functional, cell-based
[17] = test system: RAW264.7; test: Inhibition of RANKL-induced NFkappaB protein expression in mouse RAW264.7 cells nuclear extracts at 5 to […] pre-treated for 1 hr before RANKL stimulation measured after 24 hrs by Western blotting method; assay type: functional, cell-based
[18] = test system: RAW264.7; test: Inhibition of RANKL-induced NFkappaB protein expression in mouse RAW264.7 cells nuclear extracts assessed as NFkappaB level at 5 uM pre-treated for 1 hr before RANKL stimulation measured after 24 hrs by Western blotting method relative to TBP protein; assay type: functional
Procedure, shortened: (§3)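 Cells (1 × 10⁶ per 6 cm plate) attached 24 h in DMEM/10% FBS. Pretreated with compound in α-MEM/10% FBS for 1 h, then RANKL 100 ng/mL for 24 h. Nuclear extracts (18 μg) run on 12% SDS-PAGE and blotted with monoclonal anti-NFATc1 or anti-NF-κB (1:1000, 12 h, 4 °C) plus HRP secondary, ECL detection. Band signal normalized to TATA-box binding protein.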

[19] = test system: RAW264.7; test: Inhibition of RANKL-induced NFkappaB protein expression in mouse RAW264.7 cells nuclear extracts assessed as NFkappaB level at […] pre-treated for 1 hr before RANKL stimulation measured after 24 hrs by Western blotting method relative to TBP protein; assay type: functional
[20] = test system: RAW264.7; test: Inhibition of RANKL-induced NFATc1 protein expression in mouse RAW264.7 cells nuclear extracts assessed as NFATc1 level at 5 uM pre-treated for 1 hr before RANKL stimulation measured after 24 hrs by Western blotting method relative to TBP protein; assay type: functional; procedure, shortened: as §3
[21] = test system: RAW264.7; test: Inhibition of RANKL-induced NFATc1 protein expression in mouse RAW264.7 cells nuclear extracts assessed as NFATc1 level at […] pre-treated for 1 hr before RANKL stimulation measured after 24 hrs by Western blotting method relative to TBP protein; assay type: functional
[22] = test system: RAW264.7; test: Inhibition of RANKL-induced bone resorption in mouse RAW264.7 cells incubated for 4 days by toluidine blue staining based pit formation assay; assay type: functional, cell-based
Procedure, shortened: (§4)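 Seeded at 1 × 10⁴/well onto dentine slices in α-MEM/10% FBS with 100 ng/mL RANKL plus compound. Medium with compound renewed every 2 days. On day 4, cells removed with 1 M ammonium hydroxide, slices stained with 0.1% toluidine blue, pits imaged by light microscopy. Resorbed area expressed as fraction of total area; significance versus the RANKL-only group.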

[23] = test system: RAW264.7; test: Inhibition of RANKL-induced bone resorption in mouse RAW264.7 cells assessed as reduction in resorbed area at 2.5 to 10 uM incubated for 4 days by toluidine blue staining based pit formation assay; assay type: functional, cell-based; procedure, shortened: as §4
[24] = Toxicity in mouse MC3T3-E1 cells assessed as effect on osteoblast differentiation by measuring ALP activity at […] incubated for 14 days in presence of beta-glycerol phosphate and ascorbic acid; assay type: cell-based; conditions: mc3t3-e1, 336 h
[25] = Toxicity in mouse MC3T3-E1 cells assessed as effect on osteoblast differentiation by measuring ECM calcification activity at […] incubated for 14 days in presence of beta-glycerol phosphate and ascorbic acid by Alizarin red S staining method; assay type: cell-based; conditions: mc3t3-e1, 336 h

Structure (SMILES)	viability at 24 h, 10 µM [1] [%]	CC50 at 24 h [2] [µM]	Activity [3] [%]	IC50 [4] [µM]	Activity [5]	Activity [6] [%]	Activity [7] [%]	inhibition [9]	IC50 [9] [µM]	inhibition [10]	inhibition [11]	inhibition [12]	inhibition [13]	inhibition [14]	inhibition [15]	inhibition [16]	inhibition [17]	fold change (FC) [18]	fold change (FC) [19]	fold change (FC) [20]	also measured
O=c1oc2ccccc2c(=O)n1-c1ccc(I)cc1F	91.4	23.6	1.8	4.9	Non-toxic	49.1	29.1	Dose-dependent effect	7.3	Active	Active	Active	Dose-dependent effect	Dose-dependent effect	Dose-dependent effect	Dose-dependent effect	Dose-dependent effect	0.75	0.58	0.76	Activity [8]: 74.1%; fold change (FC) [21]: 0.72; inhibition [22]: Dose-dependent effect; inhibition [23]: Active; Activity [24]: Non-toxic; Activity [25]: Non-toxic
O=c1oc2ccccc2c(=O)n1-c1ccc(Cl)cc1F	97.9	26.5	19.7	7.1	Non-toxic	74.6	45.9	Dose-dependent effect	10.6	Active	Active	Active	Dose-dependent effect	Dose-dependent effect	Dose-dependent effect	Dose-dependent effect	Dose-dependent effect	0.77	0.73	0.99	fold change (FC) [21]: 0.76; inhibition [22]: Dose-dependent effect; inhibition [23]: Active; Activity [24]: Non-toxic; Activity [25]: Non-toxic

Reference: ChEMBL document CHEMBL3351250, “Modified salicylanilide and 3-phenyl-2H-benzo[e][1,3]oxazine-2,4(3H)-dione derivatives as novel inhibitors of osteoclast differentiation and bone resorption” (J Med Chem, 2014)
